Measured values taken from ChEMBL document CHEMBL4811241, “Revisiting Pyrazolo[3,4-d]pyrimidine Nucleosides as Anti-Trypanosoma cruzi and Antileishmanial Agents” (J Med Chem, 2021).

Assays:
[1] = Cytotoxicity against human MRC-5 SV2 cells assessed as reduction in cell growth measured after 3 days by resazurin dye based fluorometric analysis; details: time 3 day
Trypanosoma cruzi = experiment: Antitrypanosomal activity against nifurtimox-sensitive Trypanosoma cruzi Tulahuen CL2 infected in human MRC-5 SV2 cells assessed as inhibition of parasite growth measured after 7 days by spectrophotometric analysis; assay type: functional, organism-based; details: Tulahuen CL2, MRC-5 SV2, 168 h
Leishmania infantum = experiment: Antileishmanial activity against amastigote form of Leishmania infantum MHOM/MA(BE)/67 infected in Swiss mouse peritoneal macrophages assessed as reduction in parasite growth treated at 2 hrs post-infection and measured after 5 days by Giemsa staining based microscopic analysis; assay type: functional, organism-based; details: MHOM/MA(BE)/67, Peritoneal macrophage
How it was run: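 Swiss mouse peritoneal macrophages, harvested after 2-day potato-starch stimulation, infected 48 h after plating; compounds added 2 h post-infection.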

[2] = Cytotoxicity against Swiss mouse peritoneal macrophages assessed as cell detachment, lysis and granulation measured after 5 days by microscopic analysis; assay type: cell-based, Peritoneal macrophage; details: time 5 day
How it was run: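 Scored within the Leishmania macrophage assay over 5 days: detachment, lysis and granulation judged semi-quantitatively by microscopy across at least 500 cells. CC50 derived from % reduction in normal cells versus untreated wells.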

[3] = Selectivity index, ratio of CC50 for human MRC-5 SV2 cells to IC50 for antitrypanosomal activity against nifurtimox-sensitive Trypanosoma cruzi Tulahuen CL2 infected in human MRC-5 SV2 cells; assay type: toxicity, cell-based; details: read-out: Ratio CC50/IC50
How it was run: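 Ratio of MRC-5SV2 CC50 (3-day resazurin assay) to IC50 against T. cruzi amastigotes in MRC-5SV2 cells (7-day CPRG assay).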

| Compound | CC50 at 72 h [1] | IC50 (Trypanosoma cruzi) | IC50 (Leishmania infantum) | CC50 at 120 h [2] | selectivity ratio [3] |
| --- | --- | --- | --- | --- | --- |
| Nc1ncnc2c1cnn2[C@@H]1O[C@H](CO)C[C@H]1O | > 64 µM | > 64 µM | > 64 µM | > 64 µM | – |
| O=c1[nH]cnc2c1c(Br)nn2[C@@H]1O[C@H](CO)[C@@H](O)[C@H]1O | > 64 µM | > 64 µM | > 64 µM | > 64 µM | – |
| Nc1ncnc2c1c(-c1ccccc1)nn2[C@@H]1O[C@H](CO)[C@@H](O)[C@H]1O | > 64 µM | 13.1 µM | > 64 µM | > 64 µM | > 5 |
| Nc1ncnc2c1c(-c1cccs1)nn2[C@@H]1O[C@H](CO)[C@@H](O)[C@H]1O | 32 µM | 10.4 µM | > 64 µM | > 64 µM | 3 |
| Cc1ccc(-c2nn([C@@H]3O[C@H](CO)[C@@H](O)[C@H]3O)c3ncnc(N)c23)cc1 | > 64 µM | 1.77 µM | > 64 µM | > 64 µM | > 36 |
| Oc1ncnc2[nH]nc(Br)c12 | > 64 µM | > 64 µM | > 64 µM | > 64 µM | – |
| Nc1ncnc2c1cnn2[C@@H]1O[C@H](CO)[C@@H](F)[C@H]1O | > 64 µM | > 64 µM | > 64 µM | > 64 µM | – |
| Nc1ncnc2c1c(-c1ccc(OC(F)(F)F)cc1)nn2[C@@H]1O[C@H](CO)[C@@H](O)[C@H]1O | > 64 µM | 15.6 µM | > 64 µM | > 64 µM | > 4 |
| COc1cc(-c2nn([C@@H]3O[C@H](CO)[C@@H](O)[C@H]3O)c3ncnc(N)c23)ccc1Cl | > 64 µM | 1.14 µM | > 64 µM | > 64 µM | > 56 |
| CNC(=O)c1nn([C@@H]2O[C@H](CO)[C@@H](O)[C@H]2O)c2ncnc(N)c12 | > 64 µM | 4 µM | > 64 µM | > 64 µM | 16 |
| CC(C)c1nn([C@@H]2O[C@H](CO)[C@@H](O)[C@H]2O)c2ncnc(N)c12 | 10.6 µM | > 64 µM | > 64 µM | > 64 µM | < 1 |
| N#Cc1ccc(-c2nn([C@@H]3O[C@H](CO)[C@@H](O)[C@H]3O)c3ncnc(N)c23)cc1 | > 64 µM | 32 µM | > 64 µM | > 64 µM | > 2 |
| Nc1ncnc2c1c(-c1ccc(Cl)c(C(F)(F)F)c1)nn2[C@@H]1O[C@H](CO)[C@@H](O)[C@H]1O | > 64 µM | 43.8 µM | > 64 µM | > 64 µM | > 1 |
| Nc1ncnc2c1c(-c1ccc(F)c(Cl)c1)nn2[C@@H]1O[C@H](CO)[C@@H](O)[C@H]1O | > 64 µM | 4.66 µM | > 64 µM | > 64 µM | > 14 |
| CCCCCCCCCCCCCCCCOP(=O)([O-])OCC[N+](C)(C)C [MILTEFOSINE] | – | – | 7.47 µM | – | – |
| CCc1nn([C@@H]2O[C@H](CO)[C@@H](O)[C@H]2O)c2ncnc(N)c12 | > 64 µM | > 64 µM | > 64 µM | > 64 µM | – |
| Nc1ncnc2c1cnn2[C@H]1C[C@H](O)[C@@H](CO)O1 | > 64 µM | > 64 µM | > 64 µM | > 64 µM | – |
| Nc1ncnc2c1c(N1CCCC1)nn2[C@@H]1O[C@H](CO)[C@@H](O)[C@H]1O | > 64 µM | > 64 µM | > 64 µM | > 64 µM | – |

| Compound | CC50 at 72 h [1] | IC50 (Trypanosoma cruzi) | IC50 (Leishmania infantum) | CC50 at 120 h [2] | selectivity ratio [3] |
| --- | --- | --- | --- | --- | --- |
| Nc1ncnc2c1c(-c1ccc([N+](=O)[O-])cc1)nn2[C@@H]1O[C@H](CO)[C@@H](O)[C@H]1O | > 64 µM | 10.3 µM | > 64 µM | > 64 µM | > 6 |
| Nc1ncnc2c1c(C(=O)N1CCCC1)nn2[C@@H]1O[C@H](CO)[C@@H](O)[C@H]1O | > 64 µM | > 64 µM | > 64 µM | > 64 µM | – |
| O=c1[nH]cnc2c1cnn2[C@@H]1O[C@H](CO)[C@@H](F)[C@H]1O | > 64 µM | > 64 µM | > 64 µM | > 64 µM | – |
| O=c1[nH]cnc2c1cnn2[C@@H]1O[C@H](CO)C[C@H]1O | > 64 µM | > 64 µM | > 64 µM | > 64 µM | – |
| Nc1ncnc2c1c(-c1ccc(F)c(F)c1)nn2[C@@H]1O[C@H](CO)[C@@H](O)[C@H]1O | > 64 µM | 4.24 µM | > 64 µM | > 64 µM | > 15 |
| Nc1ncnc2c1c(-c1ccc(Cl)c(F)c1)nn2[C@@H]1O[C@H](CO)[C@@H](O)[C@H]1O | > 64 µM | 1.19 µM | > 64 µM | > 64 µM | > 54 |
| O=c1[nH]cnc2c1c(Br)nn2[C@@H]1O[C@H](CO)[C@@H](F)[C@H]1O | > 64 µM | > 64 µM | > 64 µM | > 64 µM | – |
| N#Cc1cc(-c2ccc(-c3nn([C@@H]4O[C@H](CO)[C@@H](O)[C@H]4O)c4ncnc(N)c34)cc2C#N)ccc1Cl | > 64 µM | > 64 µM | > 64 µM | > 64 µM | – |
| Nc1ncnc2c1c(CN1CCOCC1)nn2[C@@H]1O[C@H](CO)[C@@H](O)[C@H]1O | > 64 µM | > 64 µM | > 64 µM | > 64 µM | – |
| Nc1ncnc2c1c(Br)nn2[C@@H]1O[C@H](CO)C[C@H]1O | 2.2 µM | 38.5 µM | > 64 µM | > 64 µM | – |
| O=c1[nH]cnc2c1c(Br)nn2[C@@H]1O[C@H](CO)C[C@H]1O | > 64 µM | > 64 µM | > 64 µM | > 64 µM | – |
| Nc1ncnc2c1c(Oc1ccc(Cl)cc1)nn2[C@@H]1O[C@H](CO)[C@@H](O)[C@H]1O | > 64 µM | > 64 µM | > 64 µM | > 64 µM | – |
| Nc1ncnc2c1c(C(=O)NCc1ccccc1)nn2[C@@H]1O[C@H](CO)[C@@H](O)[C@H]1O | > 64 µM | > 64 µM | > 64 µM | > 64 µM | – |
| CC(C)(C)c1ccc(-c2nn([C@@H]3O[C@H](CO)[C@@H](O)[C@H]3O)c3ncnc(N)c23)cc1 | > 64 µM | > 64 µM | > 64 µM | > 64 µM | – |
| Nc1ncnc2c1c(-c1nnn[nH]1)nn2[C@@H]1O[C@H](CO)[C@@H](O)[C@H]1O | > 64 µM | > 64 µM | > 64 µM | > 64 µM | – |
| Nc1ncnc2c1c(C1CC1)nn2[C@@H]1O[C@H](CO)[C@@H](O)[C@H]1O | > 64 µM | > 64 µM | > 64 µM | > 64 µM | – |
| N#Cc1cc(-c2nn([C@@H]3O[C@H](CO)[C@@H](O)[C@H]3O)c3ncnc(N)c23)ccc1Cl | > 64 µM | > 64 µM | > 64 µM | > 64 µM | – |
| Nc1ncnc2c1c(Br)nn2[C@H]1C[C@H](O)[C@@H](CO)O1 | 24.9 µM | 53.2 µM | > 64 µM | > 64 µM | – |
